Assay results from different studies.
RPS6KA3 N-terminal kinase domain: Ribosomal protein S6 kinase alpha-3, N-terminal kinase domain (RPS6KA3, Homo sapiens, UniProt P51812)
RPS6KA3: Ribosomal protein S6 kinase alpha-3 (RPS6KA3, Homo sapiens, UniProt P51812)
RPS6KA3 C-terminal kinase domain: Ribosomal protein S6 kinase alpha-3, C-terminal kinase domain (RPS6KA3, Homo sapiens, UniProt P51812)

Structure (SMILES) | target | assay | test system | setting | quantity | result
COCCOc1nc(-c2ccc(Cl)nc2)nc2c1CN(C(=O)c1ncn3ccccc13)CC2 | RPS6KA3 N-terminal kinase domain | cell-free assay, competition with immobilised ligand | – | 0.1 µM | remaining binding | 100%
N#CCCc1ccc2c(c1)-c1[nH]c3ccc([N+](=O)[O-])cc3c1CC(=O)N2 | RPS6KA3 | cell-free assay | – | 0.5 µM | remaining signal | 28.6%
CN(C)c1nccc(-c2cnc3ncccn23)n1 | RPS6KA3 N-terminal kinase domain | binding, competition with immobilised ligand | – | 1 µM | remaining binding | 70%
Cc1ccc(C(=O)NCc2ccsc2)cc1C#Cc1cn(C(C)C)c2ncnc(N)c12 | RPS6KA3 | enzyme activity, inhibitor | – | 1 µM | activity vs control | 92%
Nc1nc(NC2CCCCC2)sc1C(=O)c1ccccc1 | RPS6KA3 | enzyme activity, inhibitor | – | 10 µM | remaining activity | 85%
Cc1ccc(NC(=O)c2ccc(C)c(C(F)(F)F)c2)cc1C#Cc1nn(C2CCC(O)CC2)c2ncnc(N)c12 (stereo not drawn) | RPS6KA3 | cell-free assay | – | 10 µM | remaining signal | 44%
CNCc1ccccc1-c1csc([C@H](C)Nc2nc(C)nc3cc(OC)c(OC)cc23)c1 | RPS6KA3 C-terminal kinase domain | cell-free assay, competition with immobilised ligand | – | 1 µM | remaining binding | 78%
Cc1ccc(C(=O)Nc2ccc(CN3CCN(C)CC3)c(C(F)(F)F)c2)cc1C#Cc1cnc2cccnn12 | RPS6KA3 | enzyme activity, inhibitor | – | 23.5 nM | remaining activity | 93%
Cc1nc(N2CC[C@@H](O)C2)ncc1-c1cc(C(F)(F)F)cc2[nH]ncc12 | RPS6KA3 C-terminal kinase domain | binding, competition with immobilised ligand | – | 1 µM | remaining binding | 58%
CNc1cc(Oc2cc(C(=O)Nc3cc(N4CCN(C)CC4)cc(C(F)(F)F)c3)ccc2C)ncn1 | RPS6KA3 C-terminal kinase domain | target engagement in cells, inhibitor, chemoproteomics | Huh-7 | 1 µM | inhibition | -50.6%
CC(C)(O)[C@H]1CC[C@H](Nc2ccc3ncc(-c4cccc(C(F)(F)F)c4)n3n2)CC1 | RPS6KA3 | enzyme activity, inhibitor | – | 1 µM | remaining activity | 90.6%
O=C(Nc1cnn(-c2csc(C(=O)NC3COC3)c2)c1)Nc1ccccc1Cl | RPS6KA3 | enzyme activity, inhibitor | – | 5 µM | remaining activity | 101%
CC1CCCN1c1nccc(-c2cnn3ncccc23)n1 (stereo not drawn) | RPS6KA3 N-terminal kinase domain | binding, competition with immobilised ligand | – | 1 µM | remaining binding | 100%
Cc1ccc(Nc2nccc(N(C)c3ccc4c(C)n(C)nc4c3)n2)cc1S(N)(=O)=O | RPS6KA3 | enzyme activity, inhibitor | – | 0.3 µM | inhibition | 31%
CCCOc1ccc(OC)c(F)c1C(=O)c1ccc(C(=O)N[C@@H]2CNC[C@H]2NC(=O)c2ccc3[nH]ncc3c2)cc1 | RPS6KA3 | enzyme activity, inhibitor | – | 10 µM | remaining activity | 12%
O=C(O)c1cc(-c2ccc(C3CCNCC3)cc2)c2ccc(-c3ccc(C(F)(F)F)cc3)cc2c1 | RPS6KA3 C-terminal kinase domain | cell-free assay, competition with immobilised ligand | – | 1 µM | remaining binding | 80%
CCOc1cc(-c2nncn2C)ccc1Nc1ncc2cc(C)nc(NCC(C)(C)C)c2n1 | RPS6KA3 | enzyme activity, inhibitor, FRET | – | 1 µM | inhibition | 18%
COc1cc2ncnc(Nc3ccc(F)c(Cl)c3)c2cc1OCCCN1CCOCC1 | RPS6KA3 | cell-free assay | – | 0.5 µM | remaining signal | 100%
CC(C)(C)C(=O)c1sc(NC2CCCCC2)nc1N | RPS6KA3 | enzyme activity, inhibitor | – | 10 µM | remaining activity | 104%
Oc1cccc(-c2nc(N3CCOCC3)c3oc4ncccc4c3n2)c1 | RPS6KA3 | enzyme activity, inhibitor | – | 10 µM | remaining activity | 96%
COc1ccc2c(O[C@@H]3C[C@H]4C(=O)N[C@]5(C(=O)O)CC5/C=C\CCCCC[C@H](NC(=O)OC5CCCC5)C(=O)N4C3)cc(-c3csc(NC(=O)C(C)C)n3)nc2c1C (stereo partly drawn) | RPS6KA3 N-terminal kinase domain | cell-free assay, competition with immobilised ligand | – | 1 µM | remaining binding | 100%

Structure (SMILES) | target | assay | test system | setting | quantity | result
CC(C)(C)c1nc2c(s1)c1nc(N)ncc1c1ccc(NS(=O)(=O)c3c(F)cccc3F)c(F)c12 | RPS6KA3 | enzyme activity, inhibitor, radiometric | – | 1 µM | remaining activity | 90%
CCCOc1ccc([C@@H]2[C@@H](C(=O)O)[C@H](c3ccc4c(c3)OCO4)CN2CC(=O)Nc2c(CC)cccc2CC)cc1 | RPS6KA3 C-terminal kinase domain | cell-free assay, competition with immobilised ligand | – | 1 µM | remaining binding | 76%
FC(F)(F)Oc1cccc(-c2cnc3ccc(-c4ccncc4)nn23)c1 | RPS6KA3 | enzyme activity, inhibitor, radiometric | – | 1 µM | activity vs control | 105%
CNC(=O)c1cc(Oc2ccc(NC(=O)Nc3ccc(Cl)c(C(F)(F)F)c3)cc2)ccn1 | RPS6KA3 | enzyme activity, inhibitor | – | 0.3 µM | inhibition | 22%
Clc1ccc(Nc2nnc(Cc3ccncc3)c3ccccc23)cc1 | RPS6KA3 | cell-free assay | – | 0.5 µM | remaining signal | 101%
F[C@@H]1CCN(c2nccc(-c3cnn4ncccc34)n2)C1 | RPS6KA3 C-terminal kinase domain | binding, competition with immobilised ligand | – | 1 µM | remaining binding | 100%
CC/C(=N\NC(=O)NCc1cccc(O)c1)c1ccc(O)c(C)c1O | RPS6KA3 | enzyme activity, inhibitor | – | 0.1 µM | inhibition | 79.5%
Cc1cc(NC(=O)c2cccc3cc(-c4cccc5[nH]nc(N)c45)ccc23)ccc1F | RPS6KA3 | enzyme activity, inhibitor | – | 0.1 µM | activity vs control | 131%
CC1=C(C#N)[C@@H](c2ccc3[nH]nc(C)c3c2)C(C#N)=C(c2ccc(Cl)cc2)N1 | RPS6KA3 C-terminal kinase domain | cell-free assay, competition with immobilised ligand | – | 1 µM | remaining binding | 86.2%
COc1cc2ncnc(Nc3ccc(Oc4ccccc4)c(C)c3C)c2cc1OC | RPS6KA3 | enzyme activity, inhibitor | – | 1 µM | inhibition | -1%
Cn1cncc1C1=CN(c2ncnc3[nH]cnc23)CCS1 | RPS6KA3 | enzyme activity, inhibitor, radiometric | – | 50 nM | inhibition | 12.3%
CN(C)C1CCN(CC#Cc2nn(C3CCCC3)c3nc(NCc4ccccc4)ncc23)C1 (stereo not drawn) | RPS6KA3 | enzyme activity, inhibitor, FRET | – | 0.1 µM | inhibition | 5%
N[C@H]1CCN(c2nccc(-c3cnn4ncccc34)n2)C1 | RPS6KA3 C-terminal kinase domain | binding, competition with immobilised ligand | – | 1 µM | remaining binding | 40%
COc1ccc2c(c1)O[C@@H](c1ccc(OC)c(OC)c1)C[C@H]2NC(=O)C1(c2ccc3c(c2)OC(F)(F)O3)CC1 | RPS6KA3 C-terminal kinase domain | cell-free assay, competition with immobilised ligand | – | 1 µM | remaining binding | 100%
C[C@@H]1CCN(c2nccc(-c3cnn4ncccc34)n2)C1 | RPS6KA3 C-terminal kinase domain | binding, competition with immobilised ligand | – | 1 µM | remaining binding | 98%
COc1cc(Nc2cnc(C#N)c(O[C@H](C)CN(C)C)n2)ncc1-c1cnn(C)c1 | RPS6KA3 | enzyme activity, inhibitor, radiometric | – | 10 µM | remaining activity | 34%
C[C@@H]1CCN(C(=O)CC#N)C[C@@H]1N(C)c1ncnc2[nH]ccc12 | RPS6KA3 | cell-free assay, inhibitor | – | 0.5 µM | remaining signal | 97%
CN(c1nccc(-c2cnn3ncccc23)n1)C1CC1 | RPS6KA3 N-terminal kinase domain | binding, competition with immobilised ligand | – | 1 µM | remaining binding | 100%
COc1cccc2c(NCc3ccccc3)nc(-n3c(N)nc4ccccc43)nc12 | RPS6KA3 N-terminal kinase domain | target engagement in cells, inhibitor, chemoproteomics | – | 20 mM | inhibition | 34.2%
c1cnn2ncc(-c3ccnc(N4CCC45COC5)n3)c2c1 | RPS6KA3 C-terminal kinase domain | binding, competition with immobilised ligand | – | 1 µM | remaining binding | 100%
Nc1ncnc2occ(-c3ccc(NC(=O)Nc4cc(C(F)(F)F)ccc4F)cc3)c12 | RPS6KA3 N-terminal kinase domain | cell-free assay, inhibitor | – | 20 µM | remaining signal | 0.4%
